According to publication PMC7439439 (Science Advances, 2020):
Read-outs that look alike come from different tables or passages of the source.

Columns and labels:
[1] = test system: luciferase-tagged SF8628 flank tumors; experiment: Flank model of DIPG, intraperitoneal treatment; type: in vivo, athymic-nude mice
Outline: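 Athymic-nude mice received subcutaneous right-flank implants of 40-mm3 chunks of luciferase-tagged SF8628 tumours grown in other nude mice. Tumour presence was confirmed by luciferase scan at 1 week. Dosing began at a mean caliper volume of 140 mm3: reference HDAC inhibitor 10 mg/kg, test compound 12 mg/kg (molecular-weight adjusted), or vehicle (10% DMSO, 36% PEG, 54% PBS). Dosing stopped at 1500 mm3 or euthanasia end points. Tumours were harvested on the last treatment day for acetylated-H3 immunoblot with GAPDH as loading control.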

[2] = primate studies, oral delivery; cited from earlier work
[3] = test system: RCAS-based DIPG tumors; experiment: Survival study in tumor-bearing RCAS mice; type: in vivo
Outline: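 DIPG was induced in 3–5-day-old Ntva/p53fl/fl pups by pontine injection of DF1 cells carrying RCAS-PDGFB, H3K27M-GFP, CRE and luciferase. From day 21–24, over 2 weeks, mice received one of: intraperitoneal 10 mg/kg in 10% DMSO/36% PEG/54% PBS; intraperitoneal vehicle; or one or four CEDs of 10 μl, 100 μM in 1% DMSO/PBS (or vehicle), 72 h apart, each over 6 min. End point was ≥10% weight loss on two consecutive measurements, or other end points. Survival was analysed by log-rank.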

[4] = Safety in mice; type: in vivo
[5] = 11 patients, oral formulation; cited from earlier work
[6] = test system: SF8628 orthotopic DIPG tumors; experiment: Orthotopic SF8628 xenograft, histology after treatment; type: in vivo, SCID mice
Outline: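 NOD/SCID mice received 1 million luciferase-transduced SF8628 cells stereotactically into the pons (1.0 mm right, 0.5 mm posterior, 5.0 mm deep from lambda). Treatment started 21–24 days later over 2 weeks, using four CED infusions about 72 h apart, each over 6 min at 1.67 μl/min. Brains were then harvested. Nuclei on H&E and Ki67+ nuclei were counted on ≥5 40× fields. Apoptosis index was Cc3+ cells divided by tumour area × cellularity. H3Ac+ nuclei were counted per 10× field after colour deconvolution, Gaussian blur and thresholding.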

[7] = four CED doses at 72-hour intervals

Cc1[nH]c2ccccc2c1CCNCc1ccc(/C=C/C(=O)NO)cc1 [panobinostat]
H3Ac in tumors by Western blotting ([1]; animals sacrificed on the last day of treatment): recovery of H3Ac | tumor growth compared to vehicle ([1]; caliper tumor volume, daily intraperitoneal for 2 weeks): slowed down tumor growth | detection in CSF [2]: failed at detecting significant amounts | median survival ([3]; 4× CED, 10 μl 100 μM, 72 hours apart): 63 days | median survival ([3]; intraperitoneally, 10 mg/kg, over 2 weeks): 35 days | median survival ([3]; single CED session, 10 μl 100 μM): 37.5 days | toxicity after systemic injections [4]: significant toxicities including weight loss | detection in CSF [5]: not detected | H3Ac in tumor cells versus intraperitoneal vehicle [6, 7]: increase in H3Ac in tumor cells | Ki67+ cycling cells versus vehicle [6, 7]: decrease in overall Ki67^+ cycling cells | apoptotic cell death, cleaved caspase-3 positive cells [6, 7]: increase in apoptotic cell death | tumor cellularity versus vehicle ([6]; four CED doses at 72-hour intervals, H&E): decrease in tumor cellularity | histological effects (cellularity, Ki67, Cc3, H3Ac) ([6]; systemic treatment): failed to achieve any of these results
